Published values from different studies.
Lines come from different studies, so protocols differ. ≈ marks a conversion by molar mass, not a printed value.
Organism: Mycobacterium tuberculosis

CC[C@@H](CO)NCCN[C@@H](CC)CO — IC50 (microbial growth; H37RV): 1510 nM
CO[C@H]1/C=C/O[C@@]2(C)Oc3c(C)c(O)c4c(O)c(c(/C=N/N5CCN(C)CC5)c(O)c4c3C2=O)NC(=O)/C(C)=C\C=C\[C@H](C)[C@H](O)[C@@H](C)[C@@H](O)[C@@H](C)[C@H](OC(C)=O)[C@@H]1C — IC50 (microbial growth; H37RV): 4 nM
COC(=O)c1cc(-c2cccc(NC(=O)Nc3cccc(C(F)(F)F)c3)c2)on1 — MIC (microbial growth; ATCC27294 H37RV; 7 days): 2 µg/mL (≈ 4.93 µM)
COc1nc2ccc(Br)cc2cc1[C@@H](c1ccccc1)[C@@](O)(CCN(C)C)c1cccc2ccccc12 — MIC90 (microbial growth; H37RV): 0.05 µM (≈ 0.0278 µg/mL)
CCCCCCNC(=S)Nc1cccc(-c2cc(C(=O)OC)no2)c1 — MIC (microbial growth; ATCC27294 H37RV; 7 days): 2 µg/mL (≈ 5.53 µM)
Cc1cc(C)nc(-n2nc(C)cc2NC(=O)c2ccc3c(c2)OCO3)n1 — MIC50 (microbial growth; H37RV): > 20 µM
NNC(=O)c1ccncc1 — IC50 (microbial growth; ERDMAN): 180 nM
COC(=O)c1cc(-c2cccc(NC(=O)Nc3cccc(Br)c3)c2)on1 — MIC (microbial growth; ATCC27294 H37RV; 7 days): 0.5 µg/mL (≈ 1.2 µM)
[H]/N=C(/N)N[C@H]1[C@H](O)[C@@H](O)[C@H](O[C@@H]2O[C@@H](C)[C@](O)(C=O)[C@H]2O[C@@H]2O[C@@H](CO)[C@H](O)[C@@H](O)[C@@H]2NC)[C@@H](N/C(N)=N\[H])[C@@H]1O — IC50 (microbial growth; H37RV): 200 nM
O=[N+]([O-])c1cc2cc3ccc4oc([N+](=O)[O-])cc4c3cc2o1 — MBC (microbial killing; H37RV): 0.062 µg/mL
COC(=O)c1cc(-c2cccc(NC(=S)Nc3ccc(F)cc3F)c2)on1 — MIC (microbial growth; ATCC27294 H37RV; 7 days): 2 µg/mL (≈ 5.14 µM)
Cc1ccc(NC(=O)c2cc(N3CCNCC3)cc(C(F)(F)F)c2)cc1Nc1nccn1-c1cc(NC2CC2)ncn1 — MIC50 (microbial growth; H37RV): 0.63 µM (≈ 0.364 µg/mL)
c1cc(Cn2cnc3ccccc32)nc(Cn2cnc3ccccc32)c1 — MBC (microbial killing; H37RV; 21 days): > 50 µM
COC(=O)c1cc(-c2cccc(NC(=S)Nc3ccc(F)c(Cl)c3)c2)on1 — MIC (microbial growth; ATCC27294 H37RV; 7 days): 4 µg/mL (≈ 9.86 µM)
CCCCCCC#Cc1cncc(-c2nnc(SCc3ccc([N+](=O)[O-])o3)n2C2CC2)c1 — IC50 (microbial growth; ERDMAN): 48 nM
CC(N)(CO)C(=O)Nc1ccc(C(=O)Nc2ccnc(=O)[nH]2)cc1 (stereo not drawn) — IC50 (microbial growth; H37RA): > 100000 nM
COC(=O)c1cc(-c2cccc(NC(=O)Nc3cccc(C#N)c3)c2)on1 — MIC (microbial growth; ATCC27294 H37RV; 7 days): 16 µg/mL (≈ 44.2 µM)
O=[N+]([O-])c1ccc(/C(O)=C/C(=S)S)cc1 — MBC (microbial killing; ATCC27294 H37RV): 31.2 µg/mL
CCCCCCC#Cc1cncc(-c2nnc(SCc3ccc([N+](=O)[O-])cc3)n2C)c1 — IC50 (microbial growth): 1300 nM
O=[N+]([O-])c1cn(Cc2cccc(Cn3cnc([N+](=O)[O-])c3)n2)cn1 — MBC (microbial killing; H37RV; 21 days): > 200 µM
[H]/N=C(/N)N[C@H]1[C@H](O)[C@@H](O)[C@H](O[C@@H]2O[C@@H](C)[C@](O)(C=O)[C@H]2O[C@@H]2O[C@@H](CO)[C@H](O)[C@@H](O)[C@@H]2NC)[C@@H](N/C(N)=N\[H])[C@@H]1O — MIC (microbial growth; ATCC27294 H37RV; 7 days): 0.5 µg/mL (≈ 0.86 µM)
CCOC(=O)c1c(NC(=O)c2c(F)c(F)c(F)c(F)c2F)sc2c1CCN(CC)C2 — MIC90 (microbial growth; H37RV): 0.23 µM (≈ 0.103 µg/mL)
CCCCCCC#Cc1cncc(-c2nnc(SCc3cc([N+](=O)[O-])cc([N+](=O)[O-])c3)n2C)c1 — IC90 (microbial growth; ERDMAN): 440 nM
CNc1cc(-n2nc(C(=O)NCCN3C(C)CCCC3C)cc2Nc2cc(NC(=O)c3cncc(C(C)(C)C)c3)ccc2C)ncn1 (stereo not drawn) — MBC (microbial killing; H37RV; 5 days): 1.25 to 2.5 µM
CO[C@H]1/C=C/O[C@@]2(C)Oc3c(C)c(O)c4c(O)c(c(/C=N/N5CCN(C)CC5)c(O)c4c3C2=O)NC(=O)/C(C)=C\C=C\[C@H](C)[C@H](O)[C@@H](C)[C@@H](O)[C@@H](C)[C@H](OC(C)=O)[C@@H]1C — IC90 (microbial growth; ERDMAN): 35 nM
O=C(O)c1nccnc1NC(=O)c1cccc2ccccc12 — MIC50 (microbial growth; ATCC27294 H37RV): 1000 µM (≈ 293 µg/mL)
NNC(=O)c1ccncc1 — MBC (microbial killing; H37RV; 7 days): 30.7 µg/mL
CCCCCCC#Cc1cncc(-c2nnc(SCc3ccc(C#N)cc3)n2C)c1 — IC90 (microbial growth; ERDMAN): > 100000 nM
Cc1cn(-c2cc(C(=O)Nc3ccc(C)c(Nc4nccn4-c4cc(NC5CC5)ncn4)c3)cc(C(F)(F)F)c2)cn1 — MBC (microbial killing; H37RV; 5 days): 2.5 to 5 µM
CCCCCCC#Cc1cncc(-c2nnc(SCc3ccc(Cl)c(F)c3)n2C)c1 — IC50 (microbial growth; ERDMAN): 5400 nM
O=C(C[n+]1ccn(Cc2cccc(Cn3cc[n+](CC(=O)c4ccc([N+](=O)[O-])cc4)c3)n2)c1)c1ccc([N+](=O)[O-])cc1 — MBC (microbial killing; H37RV; 21 days): 100 µM
Cn1c(SCc2ccc(Cl)cc2)nnc1-c1cncc(C#Cc2ccccc2)c1 — IC90 (microbial growth; ERDMAN): 4400 nM
COC(=O)c1cc(-c2cccc(NC(=S)Nc3cc(C(F)(F)F)cc(C(F)(F)F)c3)c2)on1 — MIC (microbial growth; ATCC27294 H37RV; 7 days): 16 µg/mL (≈ 32.7 µM)
